Reference: PubChem BioAssay
Calls of active or inactive are those of the source.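 How the source made its calls, unless noted: active means viability at or below 30% in both replicate assays; inconclusive means viability at or below 30% in just one of the two assays; inactive means the rest.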

What was measured:
[1] = Her2 expression decrease, cell viability multiplex – SKBR3 breast tumor cells, AlphaScreen, ATP viability, primary screen (AID 461;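 active means Her2 level under about 52% in both replicate screens, with viability over 70% of control, limit read from the data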;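 on Her2 level: lower value means less Her2 protein in the cells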;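 on viability: percent of carrier control wells set as 100% viability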); conditions: SKBR3 Her2 protein level, 18-24 h, measured here: SKBR3 viability, ATP luminescence, at 10 µM
[2] = target: Receptor tyrosine-protein kinase erbB-2 (Homo sapiens) (UniProt P04626); assay: as above; conditions: 18-24 h, at 10 µM, stronger effect = lower value
[3] = reduced viability of SK-BR-3 breast cancer cells – cell-based, 24 h, human, pilot screen (AID 572;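 active means viability at or below 10% of carrier control in both of two separate runs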;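 further: compound exposure lasted between 18 and 24 h rather than exactly 24 h; 100% = carrier-treated control wells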); conditions: SK-BR-3 viability, CellTiter-Glo luminescence, at 10 µM, stronger effect = lower value
[4] = HUVEC growth inhibition – cell-based, human, primary screen (AID 575); conditions: HUVEC proliferation, CellTiter-Glo luminescence, 72 h; at 10 µM; stronger effect = lower value;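 further: 100% = median of untreated cell wells with 0.1% DMSO on each plate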
Procedure, shortened: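 Material: primary human umbilical vein endothelial cells / Schedule: 72 h exposure, 37 °C, 5% CO2, 30 min RT equilibration / Signal: ATP-based CellTiter-Glo luminescent read / Read-out basis: percent of median DMSO-control luminescence / Control set: 32 DMSO-only cell-control wells (high), 32 MePR drug-control wells (low) per plate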

[5] = H69AR cell proliferation blockers – human, duplicate replicates, primary screen (AID 580;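 active means viability at or under a set limit in both replicates, limit being median viability minus 3 SD, cut at about 48% in these data, passing the limit was not always enough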;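 further: 100% = mean luminescence of untreated wells and 0% = no signal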); conditions: H69AR lung tumor cells viability, ATP luminescence, 72 h; at 10 µM; stronger effect = lower value
[6] = MRP1 drug-resistance reversers in H69AR cells – cell-based, doxorubicin co-treatment, pilot screen (AID 601;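 active means viability loss from added drug above about 55%, and viability with drug at most 40%, in both replicates, limit read from the data, passing the limit was not always enough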); conditions: CellTiter-Glo, 72 h, at 10 µM; for differential viability (reversal): stronger effect = higher value
[7] = yeast transport mutant growth inhibition pilot in 384-well plates, post-Golgi transport modulator project (AID 636; in the data active means inhibition above about 31%); conditions: absorbance 615 nm, about 18 h, stronger effect = higher value
[8] = growth suppression of yeast trafficking mutant, preliminary HTS, modulators of trafficking downstream of Golgi apparatus project, 1536-format plate, OD 615 nm (AID 637; in the data active means inhibition above about 30%); conditions: yeast transport mutant growth, absorbance 615 nm, 18 h; stronger effect = higher value
[9] = H69AR cells + 2 uM doxorubicin, measured here: viability with 2 uM doxorubicin, stronger effect = lower value
[10] = H69AR cells, compound alone cytotoxicity

Chain of Receptor tyrosine-protein kinase erbB-2 (Homo sapiens) (P04626 whole entry, looked up): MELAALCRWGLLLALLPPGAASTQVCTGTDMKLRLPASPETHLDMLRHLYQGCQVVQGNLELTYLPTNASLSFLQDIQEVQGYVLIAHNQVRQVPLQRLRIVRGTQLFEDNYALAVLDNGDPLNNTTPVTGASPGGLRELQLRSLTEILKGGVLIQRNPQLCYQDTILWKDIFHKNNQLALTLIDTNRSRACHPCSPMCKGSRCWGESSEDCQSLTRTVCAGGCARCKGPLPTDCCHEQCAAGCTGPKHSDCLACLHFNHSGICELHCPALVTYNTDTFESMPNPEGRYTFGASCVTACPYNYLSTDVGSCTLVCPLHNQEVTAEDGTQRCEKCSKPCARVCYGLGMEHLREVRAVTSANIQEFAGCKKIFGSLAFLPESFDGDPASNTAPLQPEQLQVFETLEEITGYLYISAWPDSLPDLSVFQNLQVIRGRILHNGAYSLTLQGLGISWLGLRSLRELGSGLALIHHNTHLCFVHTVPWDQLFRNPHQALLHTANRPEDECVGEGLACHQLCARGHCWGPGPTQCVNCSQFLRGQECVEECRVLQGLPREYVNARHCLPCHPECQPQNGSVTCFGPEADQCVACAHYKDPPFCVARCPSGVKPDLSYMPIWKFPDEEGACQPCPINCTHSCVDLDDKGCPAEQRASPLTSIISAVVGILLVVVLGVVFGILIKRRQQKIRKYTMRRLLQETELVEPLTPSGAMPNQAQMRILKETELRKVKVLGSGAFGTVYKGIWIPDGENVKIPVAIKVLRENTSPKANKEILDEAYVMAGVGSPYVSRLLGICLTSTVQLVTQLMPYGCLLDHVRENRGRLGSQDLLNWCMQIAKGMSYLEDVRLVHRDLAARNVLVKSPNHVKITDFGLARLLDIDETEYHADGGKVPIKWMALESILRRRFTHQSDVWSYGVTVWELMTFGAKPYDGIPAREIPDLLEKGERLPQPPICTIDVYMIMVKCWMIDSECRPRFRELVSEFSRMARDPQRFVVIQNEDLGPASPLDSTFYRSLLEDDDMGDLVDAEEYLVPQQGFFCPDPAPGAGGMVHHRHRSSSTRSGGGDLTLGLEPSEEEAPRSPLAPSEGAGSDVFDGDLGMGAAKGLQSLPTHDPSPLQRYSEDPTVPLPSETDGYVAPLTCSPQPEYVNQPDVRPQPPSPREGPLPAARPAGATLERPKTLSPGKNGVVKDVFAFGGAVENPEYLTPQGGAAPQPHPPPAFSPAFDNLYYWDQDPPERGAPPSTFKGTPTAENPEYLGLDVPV

SMILES | viability [1] | Her2 level [2] | viability [3] | viability [4] | viability [5] | differential viability (reversal) ([6]; H69AR cells + 2 uM doxorubicin) | viability [6, 9] | viability [6, 10] | inhibition [7] | inhibition [8]
CCCN1CCN(CCCNC(=O)Cn2nc(-c3ccc(Cl)cc3)ccc2=O)CC1 | 86% | 93.5% (inactive) | 86% (inactive) | 104% (inactive) | 101% (inactive) | 10.3% (inactive) | 90.6% | 101% | -2.76% (inactive) | 2.42% (inactive)
CC(=O)N1C(=O)C2(C(C#N)=C(N)Oc3cc(C)oc(=O)c32)c2ccccc21 (stereo not given) | 95.5% | 112% (inactive) | 95.5% (inactive) | 95.9% (inactive) | 88.1% (inactive) | 7.52% (inactive) | 80.6% | 88.1% | 1.84% (inactive) | -2.91% (inactive)
CC(C)CNS(=O)(=O)c1ccc(OCC(=O)Nc2ccc3c(c2)OCO3)c(Cl)c1 | 89.5% | 66% (inactive) | 89.5% (inactive) | 58.6% (inactive) | 66.7% (inactive) | -2.31% (inactive) | 69% | 66.7% | -5.39% (inactive) | -0.67% (inactive)
O=C(c1ccc2c(c1)[nH]c(=S)n1c3ccccc3nc21)N1CCN(c2ncccn2)CC1 | 100% | 82% (inactive) | 100% (inactive) | 88.7% (inactive) | 96.3% (inactive) | 5.5% (inactive) | 90.8% | 96.3% | -3.95% (inactive) | 3.67% (inactive)
Cn1c(=N)c(S(=O)(=O)c2ccc(Cl)cc2)cc2c(=O)n3ccccc3nc21 | 110% | 106% (inactive) | 110% (inactive) | 85.4% (inactive) | 83.1% (inactive) | -3.57% (inactive) | 86.7% | 83.1% | -1.95% (inactive) | -1.67% (inactive)
CCCC1C(C#N)=C(N)Oc2n[nH]c(C(C)(C)C)c21 (stereo not given) | 106% | 99.5% (inactive) | 106% (inactive) | 95.1% (inactive) | 105% (inactive) | 11% (inactive) | 94.4% | 105% | -6.97% (inactive) | -7.58% (inactive)
COc1ccc(C(=O)OC(COc2ccccc2)Cn2ccnc2)cc1 (stereo not given) | 83% | 97% (inactive) | 83% (inactive) | 79.6% (inactive) | 94.7% (inactive) | 9.57% (inactive) | 85.1% | 94.7% | 100% (active) | 95.5% (active)
C(=C\c1ccccc1)/CN1CCN(Cc2ccc3c(c2)OCCO3)CC1 | 85% | 91.5% (inactive) | 85% (inactive) | 105% (inactive) | 93% (inactive) | 4.42% (inactive) | 88.6% | 93% | -3.77% (inactive) | 1.15% (inactive)
CCOC(=O)c1c(C)oc2ccc(OCC(=O)N(CC)CC)cc12 | 85.5% | 85% (inactive) | 85.5% (inactive) | 101% (inactive) | 101% (inactive) | 3.73% (inactive) | 97.2% | 101% | -5.26% (inactive) | -0.32% (inactive)
Cn1c(SCC(=O)O)nnc1C1CCCCC1 | 102% | 110% (inactive) | 102% (inactive) | 99.7% (inactive) | 92.7% (inactive) | -1.2% (inactive) | 93.9% | 92.7% | 0.27% (inactive) | 8.85% (inactive)
N#Cc1ccc(CSc2nnc(-c3cnccn3)o2)cc1 | 106% | 110% (inactive) | 106% (inactive) | 93.8% (inactive) | 106% (inactive) | 23.4% (inactive) | 82.5% | 106% | -0.67% (inactive) | -0.97% (inactive)
CCOC(=O)N1CCN(c2c(NCCCOC(C)C)c(=O)c2=O)CC1 | 97.5% | 90% (inactive) | 97.5% (inactive) | 86.8% (inactive) | 97.5% (inactive) | 7.67% (inactive) | 89.8% | 97.5% | -3.47% (inactive) | -0.98% (inactive)
COC(=O)CCc1c(C)c(C#N)c2nc3ccccc3n2c1N1CCCC1 | 100% | 84% (inactive) | 100% (inactive) | 98.1% (inactive) | 73.2% (inactive) | 45.5% (inactive) | 27.7% | 73.2% | -8.24% (inactive) | 8.67% (inactive)
CCN(CC)CCN1C(=O)C(=O)/C(=C(/O)c2c(C)[nH]c(C(=O)OC)c2C)C1c1ccco1 (stereo not given) | 88% | 105% (inactive) | 88% (inactive) | 107% (inactive) | 93.4% (inactive) | -3.21% (inactive) | 96.6% | 93.4% | -4.8% (inactive) | -0.16% (inactive)
